The source made the active and inactive calls. No cut-off for these calls is given here.
What was measured:
[1] = organism: Mus musculus; test: Selectivity ratio of IC50 for mouse COX-1 to IC50 for mouse COX-2
Outline: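 In J774 cells, the ratio was taken as COX-1 IC50 over COX-2 IC50. COX-1 activity: 15 min compound pretreatment, then 30 min with 15 µM arachidonic acid. COX-2 activity: 24 h LPS (10 µg/mL) induction with compound. PGE2 was measured by RIA in both; IC50 values came from sigmoidal fits of three experiments.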

[2] = test system: HaCaT; test: Cytotoxicity against human HaCaT cells at 1 to 50 uM after 24 hrs by LDH release assay; assay type: cell-based
Outline: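 HaCaT cells were grown in high-glucose DMEM with 10% FBS to 80% confluency. They were exposed 24 h to compound at 1–50 µM (final DMSO ≤0.1%). LDH release was expressed as a percentage of Triton X-100 lysis (100%); mean of three experiments.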

[3] = test system: HaCaT; test: Antiproliferative activity against human HaCaT cells at 1 uM after 24 hrs by BrdU incorporation assay; assay type: functional, cell-based
Outline: (§1)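 HaCaT human keratinocytes were grown in high-glucose DMEM with 10% FBS and 2 mM L-glutamine at 37 °C and 5% CO2 to 80% confluency. Cells were treated 24 h with compound at 1, 10 or 50 µM (final DMSO ≤0.1%). Proliferation was read by BrdU incorporation as % of DMSO control; three experiments.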

[4] = test system: HaCaT; test: Antiproliferative activity against human HaCaT cells at 50 uM after 24 hrs by BrdU incorporation assay; assay type: functional, cell-based; outline: as §1
[5] = target: T1, Prostaglandin G/H synthase 1 (Mus musculus, UniProt P22437); test: Inhibition of COX-1 in mouse J774 cells assessed as reduction in PGE2 level using arachidonic acid as substrate preincubated for 15 mins followed by incubation with arachidonic acid for 30 mins by radio immunoassay; assay type: cell-based
T1 sequence (P22437 whole entry): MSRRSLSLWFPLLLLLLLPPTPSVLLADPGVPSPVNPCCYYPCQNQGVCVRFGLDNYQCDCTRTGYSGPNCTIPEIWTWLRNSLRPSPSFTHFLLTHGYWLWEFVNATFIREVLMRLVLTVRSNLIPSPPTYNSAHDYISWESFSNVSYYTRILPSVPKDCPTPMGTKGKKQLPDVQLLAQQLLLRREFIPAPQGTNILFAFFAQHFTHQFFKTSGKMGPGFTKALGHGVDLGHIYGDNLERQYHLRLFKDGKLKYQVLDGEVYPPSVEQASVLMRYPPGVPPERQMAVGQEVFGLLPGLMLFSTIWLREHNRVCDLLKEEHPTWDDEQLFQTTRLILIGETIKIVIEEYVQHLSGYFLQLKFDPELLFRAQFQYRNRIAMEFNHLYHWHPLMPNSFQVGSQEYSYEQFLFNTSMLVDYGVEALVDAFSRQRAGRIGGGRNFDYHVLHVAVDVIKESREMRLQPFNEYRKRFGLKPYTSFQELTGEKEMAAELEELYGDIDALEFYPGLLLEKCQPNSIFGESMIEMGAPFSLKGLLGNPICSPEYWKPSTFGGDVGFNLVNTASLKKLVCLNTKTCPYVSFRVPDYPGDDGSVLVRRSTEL
Outline: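 Murine J774 macrophages (2.5 × 10^5 cells/mL) were adhered 2 h at 37 °C and given fresh medium. Cells were pretreated with compound at 100 µM for 15 min, then incubated 30 min at 37 °C with 15 µM arachidonic acid. Supernatant PGE2 was measured by RIA as % inhibition versus control; triplicate wells, three experiments, IC50 from a sigmoidal variable-slope fit.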

[6] = target: T2, Prostaglandin G/H synthase 2 (Mus musculus, UniProt Q05769); test: Inhibition of COX-2 in mouse J774 cells assessed as reduction in LPS-induced PGE2 level incubated for 24 hrs by radio immunoassay; assay type: cell-based
T2 sequence (Q05769 whole entry): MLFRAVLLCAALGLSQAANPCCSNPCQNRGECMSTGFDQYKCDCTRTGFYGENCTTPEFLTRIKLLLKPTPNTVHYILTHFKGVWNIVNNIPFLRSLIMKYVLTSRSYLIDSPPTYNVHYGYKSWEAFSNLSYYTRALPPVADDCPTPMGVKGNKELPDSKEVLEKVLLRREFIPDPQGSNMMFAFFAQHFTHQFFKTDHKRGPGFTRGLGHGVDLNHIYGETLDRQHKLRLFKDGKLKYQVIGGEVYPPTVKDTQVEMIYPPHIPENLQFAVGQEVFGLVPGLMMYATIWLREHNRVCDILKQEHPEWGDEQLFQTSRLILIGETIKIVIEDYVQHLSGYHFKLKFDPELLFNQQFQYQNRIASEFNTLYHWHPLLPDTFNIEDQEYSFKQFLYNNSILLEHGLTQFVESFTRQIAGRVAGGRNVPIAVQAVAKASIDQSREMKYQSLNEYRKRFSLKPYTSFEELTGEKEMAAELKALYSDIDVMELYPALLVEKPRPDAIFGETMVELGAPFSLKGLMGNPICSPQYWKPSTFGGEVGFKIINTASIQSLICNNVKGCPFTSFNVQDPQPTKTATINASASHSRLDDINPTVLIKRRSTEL
Outline: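 Murine J774 macrophages were stimulated for 24 h with E. coli LPS (10 µg/mL) to induce COX-2, with or without compound (0.001–10 µM). Supernatant PGE2 was measured by RIA as % inhibition of production versus control; triplicate wells, mean of three experiments, IC50 from a sigmoidal variable-slope fit.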

[7] = test system: HaCaT; test: Antiproliferative activity against human HaCaT cells at 10 uM after 24 hrs by BrdU incorporation assay; assay type: functional, cell-based; outline: as §1
[8] = test system: HaCaT; test: Antiproliferative activity against human HaCaT cells after 24 hrs by BrdU incorporation assay; assay type: functional, cell-based; outline: as §1

| Compound | Ratio IC50 [1] | Activity [2] | Activity [3] | Activity [4] | IC50 [5] [nM] | IC50 [6] [nM] | Activity [7] | Activity [8] |
| --- | --- | --- | --- | --- | --- | --- | --- | --- |
| Cc1c(CCOCCCF)cc(-c2ccc(S(C)(=O)=O)cc2)n1-c1ccc(F)c(F)c1 | > 5260 | Non-toxic | inactive | Active | > 100000 | 19 | Active | Dose-dependent effect |
| Cc1c(CCOCCF)cc(-c2ccc(S(C)(=O)=O)cc2)n1-c1ccc(F)cc1 | > 7690 | Non-toxic | inactive | Active | > 100000 | 13 | Active | Dose-dependent effect |
| CCCOCCc1cc(-c2ccc(S(C)(=O)=O)cc2)n(-c2ccc(F)c(F)c2)c1C | > 5560 | Non-toxic | inactive | Active | > 100000 | 18 | Active | Dose-dependent effect |
| Cc1c(CCOCCF)cc(-c2ccc(S(C)(=O)=O)cc2)n1-c1cccc(F)c1 | > 714 | Non-toxic | inactive | Active | > 100000 | 140 | Active | Dose-dependent effect |
| CCCOCCc1cc(-c2ccc(S(C)(=O)=O)cc2)n(-c2cccc(F)c2)c1C | > 7690 | Non-toxic | inactive | inactive | > 100000 | 13 | inactive | inactive |
| Cc1c(CCOCCCF)cc(-c2ccc(S(C)(=O)=O)cc2)n1-c1cccc(F)c1 | > 2860 | Non-toxic | inactive | inactive | > 100000 | 135 | inactive | inactive |
| Cc1c(CCOCCF)cc(-c2ccc(S(C)(=O)=O)cc2)n1-c1ccc(F)c(F)c1 | > 3450 | Non-toxic | inactive | Active | > 100000 | 29 | Active | Dose-dependent effect |

— ChEMBL document CHEMBL3758101, “Synthesis and biological evaluation of fluorinated 1,5-diarylpyrrole-3-alkoxyethyl ether derivatives as selective COX-2 inhibitors endowed with anti-inflammatory activity” (Eur J Med Chem, 2016)
